Experimental data taken from the M2OR odorant receptor database.

How the values were obtained:
Settings in all cases: stereoisomer not certain
OR10G2 (Homo sapiens) = molecular target: T1, OR10G2 (Homo sapiens) (UniProt Q8NGC3)
T1 sequence (whole entry): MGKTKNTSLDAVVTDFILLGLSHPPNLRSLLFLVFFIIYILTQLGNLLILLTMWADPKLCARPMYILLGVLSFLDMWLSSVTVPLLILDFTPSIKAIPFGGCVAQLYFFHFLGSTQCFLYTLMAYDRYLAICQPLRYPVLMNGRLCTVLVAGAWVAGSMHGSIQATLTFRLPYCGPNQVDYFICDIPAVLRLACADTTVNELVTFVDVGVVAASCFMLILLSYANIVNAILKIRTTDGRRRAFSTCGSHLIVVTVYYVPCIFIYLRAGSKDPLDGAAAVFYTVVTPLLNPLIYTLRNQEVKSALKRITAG
In short: (§1)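 Whether a receptor–molecule pair is responsive (active) rests on the original authors' judgment that its measured signal was statistically different from baseline. Pairs without that judgment are non-responsive (inactive). Sources used varied assay methods, commonly transient luciferase assays in mammalian cell lines.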

OR10G3 (Homo sapiens) = molecular target: T2, OR10G3 (Homo sapiens) (UniProt Q8NGC4)
T2 sequence (whole entry): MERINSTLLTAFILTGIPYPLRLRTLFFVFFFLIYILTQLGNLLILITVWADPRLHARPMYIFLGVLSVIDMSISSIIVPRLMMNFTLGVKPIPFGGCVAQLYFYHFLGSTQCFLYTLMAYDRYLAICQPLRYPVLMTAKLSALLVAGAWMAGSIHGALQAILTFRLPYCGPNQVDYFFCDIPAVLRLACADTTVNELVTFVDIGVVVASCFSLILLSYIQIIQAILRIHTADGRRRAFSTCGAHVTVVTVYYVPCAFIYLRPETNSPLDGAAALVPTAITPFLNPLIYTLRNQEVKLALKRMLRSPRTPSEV
In short: as §1

OR10G4 (Homo sapiens) = molecular target: T3, OR10G4 (Homo sapiens) (UniProt Q8NGN3)
T3 sequence (whole entry): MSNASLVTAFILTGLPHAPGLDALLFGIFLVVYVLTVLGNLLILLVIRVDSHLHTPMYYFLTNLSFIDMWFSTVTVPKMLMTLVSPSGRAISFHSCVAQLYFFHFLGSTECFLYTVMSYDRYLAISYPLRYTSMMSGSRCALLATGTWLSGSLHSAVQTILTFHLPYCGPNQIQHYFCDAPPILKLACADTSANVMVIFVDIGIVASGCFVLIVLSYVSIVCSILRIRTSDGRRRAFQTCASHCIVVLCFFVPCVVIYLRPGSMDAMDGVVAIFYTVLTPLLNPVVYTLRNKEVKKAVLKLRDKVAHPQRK
In short: as §1

OR10G6 (Homo sapiens) = molecular target: T4, OR10G6 (Homo sapiens) (UniProt Q8NH81)
T4 sequence (whole entry): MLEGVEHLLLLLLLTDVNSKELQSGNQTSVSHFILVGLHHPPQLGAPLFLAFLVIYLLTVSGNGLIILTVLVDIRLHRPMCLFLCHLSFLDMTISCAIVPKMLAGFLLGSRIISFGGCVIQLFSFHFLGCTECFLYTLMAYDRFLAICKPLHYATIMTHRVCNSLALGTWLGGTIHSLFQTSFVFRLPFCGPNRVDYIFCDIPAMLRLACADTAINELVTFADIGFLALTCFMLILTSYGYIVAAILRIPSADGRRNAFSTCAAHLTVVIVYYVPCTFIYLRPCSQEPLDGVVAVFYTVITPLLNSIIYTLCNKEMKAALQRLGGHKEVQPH
In short: as §1

OR10G7 (Homo sapiens) = molecular target: T5, OR10G7 (Homo sapiens) (UniProt Q8NGN6)
T5 sequence (whole entry): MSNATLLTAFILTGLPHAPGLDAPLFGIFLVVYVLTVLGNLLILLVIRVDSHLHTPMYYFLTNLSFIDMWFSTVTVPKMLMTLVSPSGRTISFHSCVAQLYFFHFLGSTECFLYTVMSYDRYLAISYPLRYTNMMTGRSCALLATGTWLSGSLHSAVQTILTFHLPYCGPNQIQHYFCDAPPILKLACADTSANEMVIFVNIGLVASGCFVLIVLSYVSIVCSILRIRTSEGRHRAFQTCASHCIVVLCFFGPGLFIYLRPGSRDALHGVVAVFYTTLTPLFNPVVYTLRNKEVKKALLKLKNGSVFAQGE
In short: as §1

OR10G8 (Homo sapiens) = molecular target: T6, OR10G8 (Homo sapiens) (UniProt Q8NGN5)
T6 sequence (whole entry): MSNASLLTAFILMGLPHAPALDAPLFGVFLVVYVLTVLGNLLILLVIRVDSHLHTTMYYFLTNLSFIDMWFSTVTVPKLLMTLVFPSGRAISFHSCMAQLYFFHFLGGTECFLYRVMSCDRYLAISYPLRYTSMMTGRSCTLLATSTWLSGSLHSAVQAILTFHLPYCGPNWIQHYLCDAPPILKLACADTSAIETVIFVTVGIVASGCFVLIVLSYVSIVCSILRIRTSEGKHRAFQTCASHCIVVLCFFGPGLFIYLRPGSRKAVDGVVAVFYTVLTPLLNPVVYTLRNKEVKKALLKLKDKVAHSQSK
In short: as §1

OR10G9 (Homo sapiens) = molecular target: T7, OR10G9 (Homo sapiens) (UniProt Q8NGN4)
T7 sequence (whole entry): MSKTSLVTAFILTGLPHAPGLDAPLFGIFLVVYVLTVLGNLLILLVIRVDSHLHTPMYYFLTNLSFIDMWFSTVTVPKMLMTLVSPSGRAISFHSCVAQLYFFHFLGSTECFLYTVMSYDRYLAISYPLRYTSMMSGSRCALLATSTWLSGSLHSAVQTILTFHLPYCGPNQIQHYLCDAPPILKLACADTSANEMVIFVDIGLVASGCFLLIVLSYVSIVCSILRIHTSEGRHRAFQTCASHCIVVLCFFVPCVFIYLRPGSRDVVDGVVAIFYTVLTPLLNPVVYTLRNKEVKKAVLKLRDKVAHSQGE
In short: as §1

OR10H1 (Homo sapiens) = molecular target: T8, OR10H1 (Homo sapiens) (UniProt Q9Y4A9)
T8 sequence (whole entry): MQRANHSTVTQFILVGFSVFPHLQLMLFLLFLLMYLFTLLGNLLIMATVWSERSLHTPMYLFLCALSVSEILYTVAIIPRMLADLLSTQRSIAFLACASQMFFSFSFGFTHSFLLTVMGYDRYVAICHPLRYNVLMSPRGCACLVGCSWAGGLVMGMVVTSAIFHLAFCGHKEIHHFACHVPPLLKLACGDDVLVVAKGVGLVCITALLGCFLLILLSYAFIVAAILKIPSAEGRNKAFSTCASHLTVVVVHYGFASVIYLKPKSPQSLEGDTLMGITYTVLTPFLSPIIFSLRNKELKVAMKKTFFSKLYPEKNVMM
In short: as §1

OR10H2 (Homo sapiens) = molecular target: T9, OR10H2 (Homo sapiens) (UniProt O60403)
T9 sequence (whole entry): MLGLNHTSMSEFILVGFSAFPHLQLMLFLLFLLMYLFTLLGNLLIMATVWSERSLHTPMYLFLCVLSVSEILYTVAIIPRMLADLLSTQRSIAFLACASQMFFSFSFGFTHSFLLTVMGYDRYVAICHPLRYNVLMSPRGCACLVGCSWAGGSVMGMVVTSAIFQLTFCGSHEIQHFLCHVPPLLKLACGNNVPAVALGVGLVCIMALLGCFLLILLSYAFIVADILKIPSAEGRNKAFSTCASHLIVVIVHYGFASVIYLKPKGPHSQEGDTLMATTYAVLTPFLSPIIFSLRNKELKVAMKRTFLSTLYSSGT
In short: as §1

OR10H3 (Homo sapiens) = molecular target: T10, OR10H3 (Homo sapiens) (UniProt O60404)
T10 sequence (whole entry): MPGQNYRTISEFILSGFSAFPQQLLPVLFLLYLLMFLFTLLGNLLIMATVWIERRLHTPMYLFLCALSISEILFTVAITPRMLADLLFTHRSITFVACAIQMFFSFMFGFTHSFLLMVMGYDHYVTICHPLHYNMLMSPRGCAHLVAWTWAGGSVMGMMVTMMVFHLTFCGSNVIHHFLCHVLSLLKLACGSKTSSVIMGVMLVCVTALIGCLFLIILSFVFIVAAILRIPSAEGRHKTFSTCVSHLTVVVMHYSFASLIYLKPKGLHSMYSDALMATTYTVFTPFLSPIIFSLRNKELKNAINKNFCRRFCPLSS
In short: as §1

OR10H4 (Homo sapiens) = molecular target: T11, OR10H4 (Homo sapiens) (UniProt Q8NGA5)
T11 sequence (whole entry): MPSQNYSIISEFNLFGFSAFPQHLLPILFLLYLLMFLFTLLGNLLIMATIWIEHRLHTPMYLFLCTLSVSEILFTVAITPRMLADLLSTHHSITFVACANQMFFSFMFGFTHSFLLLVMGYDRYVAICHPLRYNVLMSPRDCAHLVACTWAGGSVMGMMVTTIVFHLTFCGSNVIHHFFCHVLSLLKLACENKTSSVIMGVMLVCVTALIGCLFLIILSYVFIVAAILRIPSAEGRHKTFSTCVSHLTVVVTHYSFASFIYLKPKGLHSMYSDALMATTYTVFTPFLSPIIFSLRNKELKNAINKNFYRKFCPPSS
In short: as §1

OR10H5 (Homo sapiens) = molecular target: T12, OR10H5 (Homo sapiens) (UniProt Q8NGA6)
T12 sequence (whole entry): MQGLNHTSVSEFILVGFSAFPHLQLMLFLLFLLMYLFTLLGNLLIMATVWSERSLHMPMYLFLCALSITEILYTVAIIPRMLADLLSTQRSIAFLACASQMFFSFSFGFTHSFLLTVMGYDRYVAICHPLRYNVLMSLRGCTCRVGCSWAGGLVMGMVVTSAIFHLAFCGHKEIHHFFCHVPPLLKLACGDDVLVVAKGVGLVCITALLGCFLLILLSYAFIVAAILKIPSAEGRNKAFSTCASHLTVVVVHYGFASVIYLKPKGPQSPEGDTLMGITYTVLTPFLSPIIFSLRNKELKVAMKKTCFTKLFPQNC
In short: as §1

OR10J3 (Homo sapiens) = molecular target: T13, OR10J3 (Homo sapiens) (UniProt Q5JRS4)
T13 sequence (whole entry): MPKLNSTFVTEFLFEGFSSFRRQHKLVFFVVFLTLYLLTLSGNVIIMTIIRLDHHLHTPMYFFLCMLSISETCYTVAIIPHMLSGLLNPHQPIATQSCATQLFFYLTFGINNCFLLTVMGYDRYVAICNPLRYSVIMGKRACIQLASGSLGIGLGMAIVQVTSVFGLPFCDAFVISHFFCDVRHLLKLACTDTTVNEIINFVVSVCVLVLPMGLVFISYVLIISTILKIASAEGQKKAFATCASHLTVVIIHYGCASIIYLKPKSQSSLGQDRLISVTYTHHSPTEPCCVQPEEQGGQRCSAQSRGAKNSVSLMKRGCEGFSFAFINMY
In short: as §1

OR10J4 (Homo sapiens) = OR10J4 (Homo sapiens) (UniProt P0C629)
In short: as §1

OR10J5 (Homo sapiens) = molecular target: T14, OR10J5 (Homo sapiens) (UniProt Q8NHC4)
T14 sequence (whole entry): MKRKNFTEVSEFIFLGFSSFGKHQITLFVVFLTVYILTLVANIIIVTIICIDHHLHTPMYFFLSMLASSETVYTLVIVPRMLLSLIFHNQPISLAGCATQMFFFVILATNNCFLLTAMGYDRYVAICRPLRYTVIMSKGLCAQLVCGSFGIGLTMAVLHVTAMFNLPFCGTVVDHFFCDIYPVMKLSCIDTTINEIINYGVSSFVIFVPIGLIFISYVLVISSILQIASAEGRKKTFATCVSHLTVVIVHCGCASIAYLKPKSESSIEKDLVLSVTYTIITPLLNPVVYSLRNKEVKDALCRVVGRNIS
In short: as §1

OR10K1 (Homo sapiens) = molecular target: T15, OR10K1 (Homo sapiens) (UniProt Q8NGX5)
T15 sequence (whole entry): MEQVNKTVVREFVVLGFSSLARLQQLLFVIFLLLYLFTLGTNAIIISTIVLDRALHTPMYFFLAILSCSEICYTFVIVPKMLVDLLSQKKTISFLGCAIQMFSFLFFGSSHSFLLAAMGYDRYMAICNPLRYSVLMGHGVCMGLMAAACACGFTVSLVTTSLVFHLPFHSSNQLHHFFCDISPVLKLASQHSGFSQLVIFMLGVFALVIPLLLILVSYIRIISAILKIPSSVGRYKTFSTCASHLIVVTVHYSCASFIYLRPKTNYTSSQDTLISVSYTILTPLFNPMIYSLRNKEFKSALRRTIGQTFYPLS
In short: as §1

OR10K2 (Homo sapiens) = molecular target: T16, OR10K2 (Homo sapiens) (UniProt Q6IF99)
T16 sequence (whole entry): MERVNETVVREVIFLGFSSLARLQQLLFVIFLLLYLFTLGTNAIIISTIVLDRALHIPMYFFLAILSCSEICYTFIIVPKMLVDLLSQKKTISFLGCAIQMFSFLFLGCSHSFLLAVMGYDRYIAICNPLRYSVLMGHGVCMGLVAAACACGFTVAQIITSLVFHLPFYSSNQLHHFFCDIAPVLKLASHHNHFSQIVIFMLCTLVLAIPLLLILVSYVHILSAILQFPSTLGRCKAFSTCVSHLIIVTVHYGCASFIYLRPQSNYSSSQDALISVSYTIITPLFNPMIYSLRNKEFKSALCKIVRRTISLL
In short: as §1

OR10P1 (Homo sapiens) = molecular target: T17, OR10P1 (Homo sapiens) (UniProt Q8NGE3)
T17 sequence (whole entry): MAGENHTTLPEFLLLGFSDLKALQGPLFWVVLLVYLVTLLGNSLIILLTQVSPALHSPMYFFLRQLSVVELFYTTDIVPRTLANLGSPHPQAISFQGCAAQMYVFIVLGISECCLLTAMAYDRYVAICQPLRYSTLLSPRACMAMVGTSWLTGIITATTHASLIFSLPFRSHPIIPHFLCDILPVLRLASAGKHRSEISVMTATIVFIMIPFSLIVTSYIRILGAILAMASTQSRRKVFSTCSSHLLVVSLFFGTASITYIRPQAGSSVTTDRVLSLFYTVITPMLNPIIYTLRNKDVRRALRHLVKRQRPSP
In short: as §1

OR10Q1 (Homo sapiens) = molecular target: T18, OR10Q1 (Homo sapiens) (UniProt Q8NGQ4)
T18 sequence (whole entry): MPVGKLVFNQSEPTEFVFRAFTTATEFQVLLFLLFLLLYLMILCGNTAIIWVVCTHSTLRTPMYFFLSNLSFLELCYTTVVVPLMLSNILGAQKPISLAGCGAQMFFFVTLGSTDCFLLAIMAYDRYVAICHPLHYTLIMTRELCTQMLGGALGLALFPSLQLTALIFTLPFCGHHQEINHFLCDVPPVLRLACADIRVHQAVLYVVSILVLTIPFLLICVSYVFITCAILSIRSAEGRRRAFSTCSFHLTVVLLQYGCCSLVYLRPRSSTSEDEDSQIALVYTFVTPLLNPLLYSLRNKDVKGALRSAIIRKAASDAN
In short: as §1

Measured: odorant receptor agonist call

Sequence of OR10J4 (Homo sapiens) (P0C629 whole entry F198I): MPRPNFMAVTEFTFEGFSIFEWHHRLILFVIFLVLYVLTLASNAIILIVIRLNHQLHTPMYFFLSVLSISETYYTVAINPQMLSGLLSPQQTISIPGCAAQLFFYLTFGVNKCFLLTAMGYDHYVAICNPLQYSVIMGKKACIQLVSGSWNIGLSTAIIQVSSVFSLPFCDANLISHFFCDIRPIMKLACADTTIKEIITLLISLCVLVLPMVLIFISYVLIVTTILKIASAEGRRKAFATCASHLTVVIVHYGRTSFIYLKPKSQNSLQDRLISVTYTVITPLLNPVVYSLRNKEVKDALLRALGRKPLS

CC1CCCCCCCCCCCCC(=O)C1 (centres undefined)
inactive: all assays above
